ChEMBL document CHEMBL5661984, “Allosteric ligands for the pharmacologically dark receptors GPR68 and GPR65” (Nature, 2015)
Activity calls are given as the source filed them.

Assays:
[1] = molecular target: T1, G-protein coupled receptor 68 (Homo sapiens, UniProt Q15743); test: Positive allosteric modulator activity at GPR68 expressed in human HEK293T cells assessed as proton-mediated calcium release at 10 uM incubated for 10 mins by Fluo-4 Direct calcium dye based FLIPR assay (reference value: 1.30 %); format: functional, cell-based
[2] = Positive allosteric modulator activity at GPR68 E160K mutant transfected in human HEK293T cells assessed as proton-mediated calcium release at 10 uM incubated for 10 mins by Fluo-4 Direct calcium dye based FLIPR assay (reference value: 1.38 +/- 0.01 %); details: HEK-293T, condition central nervous system disease
[3] = Positive allosteric modulator activity at GPR68 E160Q mutant transfected in human HEK293T cells assessed as proton-mediated calcium release at 10 uM incubated for 10 mins by Fluo-4 Direct calcium dye based FLIPR assay (reference value: 1.25 +/- 0.01 %); details: HEK-293T, condition central nervous system disease
[4] = Positive allosteric modulator activity at GPR68 R189L mutant transfected in human HEK293T cells assessed as proton-mediated calcium release at 10 uM incubated for 10 mins by Fluo-4 Direct calcium dye based FLIPR assay (reference value: 1.42 +/- 0.01 %); details: HEK-293T, condition central nervous system disease
[5] = Positive allosteric modulator activity at GPR68 R189M mutant transfected in human HEK293T cells assessed as proton-mediated calcium release at 10 uM incubated for 10 mins by Fluo-4 Direct calcium dye based FLIPR assay (reference value: 1.43 +/- 0.01 %); details: HEK-293T, condition central nervous system disease
[6] = Positive allosteric modulator activity at GPR68 H269F mutant transfected in human HEK293T cells assessed as proton-mediated calcium release at 10 uM incubated for 10 mins by Fluo-4 Direct calcium dye based FLIPR assay (reference value: 1.57 +/- 0.01 %); details: HEK-293T, condition central nervous system disease
[7] = Positive allosteric modulator activity at GPR68 E160K mutant transfected in human HEK293T cells assessed as proton-mediated calcium release at 10 uM incubated for 10 mins by Fluo-4 Direct calcium dye based FLIPR assay (reference value: 6.79 +/- 0.02); format: cell-based; details: HEK-293T
[8] = Positive allosteric modulator activity at GPR68 E160Q mutant transfected in human HEK293T cells assessed as proton-mediated calcium release at 10 uM incubated for 10 mins by Fluo-4 Direct calcium dye based FLIPR assay (reference value: 6.86 +/- 0.04); format: cell-based; details: HEK-293T
[9] = Positive allosteric modulator activity at GPR68 R189L mutant transfected in human HEK293T cells assessed as proton-mediated calcium release at 10 uM incubated for 10 mins by Fluo-4 Direct calcium dye based FLIPR assay (reference value: 6.85 +/- 0.02); format: cell-based; details: HEK-293T
[10] = Positive allosteric modulator activity at GPR68 R189M mutant transfected in human HEK293T cells assessed as proton-mediated calcium release at 10 uM incubated for 10 mins by Fluo-4 Direct calcium dye based FLIPR assay (reference value: 6.77 +/- 0.01); format: cell-based; details: HEK-293T
[11] = Positive allosteric modulator activity at GPR68 H269F mutant transfected in human HEK293T cells assessed as proton-mediated calcium release at 10 uM incubated for 10 mins by Fluo-4 Direct calcium dye based FLIPR assay (reference value: 6.44 +/- 0.02); format: cell-based; details: HEK-293T
[12] = molecular target: T1, G-protein coupled receptor 68; test: Positive allosteric modulator activity at GPR68 expressed in human HEK293T cells assessed as cAMP production in presence of H+ proton by Split-luciferase based luminescence counter analysis (reference value: 26.4 to 43.8 %); format: functional, cell-based; details: filed as positive allosteric modulator
How it was run: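 Proton concentration-response of GPR68 (wild type or E160A/K/Q, R189L/M, H269F mutants) in transiently transfected HEK293-T cells. Read-out: GloSensor cAMP, with luciferin loading 90 min at 37°C at pH 8.4. Run with and without increasing modulator concentrations; 20 min at room temperature before luminescence. Proton KA fixed to the proton EC50 without modulator. KB, τA, α, β fitted globally with an operational allosteric model. n=4.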

[13] = molecular target: T1, G-protein coupled receptor 68; test: Positive allosteric modulator activity at GPR68 expressed in human HEK293T cells assessed as cAMP production in presence of H+ proton by Split-luciferase based luminescence counter analysis (reference value: 6.53 to 6.72); format: functional, cell-based
[14] = molecular target: T1, G-protein coupled receptor 68; test: Positive allosteric modulator activity at GPR68 expressed in human HEK293T cells assessed as proton-mediated phosphatidylinositol hydrolysis on pH 8.4 at 10 uM incubated for 20 mins by TriLuxMicroBeta counter analysis; format: functional, cell-based
How it was run: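 GPR68-transfected HEK293-T cells labeled overnight with 3H-inositol (1 μCi/well) in inositol-free DMEM with 5% dialyzed FBS. Treated for 20 min at pH 8.4 in HBSS with 10 mM HEPES, 10 mM MES and 20 mM LiCl, compound at 10 μM. Extracted with 50 mM ice-cold formic acid, 30 min at 4°C. Captured on YSi beads and counted (cpm/well). n=3. 4-parameter logistic fit.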

[15] = molecular target: C-X-C chemokine receptor type 4 (Homo sapiens) (UniProt P61073); test: Agonist activity against CXCR4 receptor (unknown origin) transfected in human HEK293T cells at 10 uM incubated for 15 mins in presence of CXCL12 by luminescence counter analysis; format: functional, cell-based
How it was run: (§1)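 HEK293-T cells transiently transfected with CXCR4 and the GloSensor cAMP reporter, plated in DMEM with 1% dialyzed FBS. Test compound at 10 μM in 20 mM HEPES/HBSS, pH 7.4, 15 min at room temperature. Agonist mode: luciferin (4 mM final) plus 200 nM isoproterenol added, 20 min. Antagonist mode: compound 10 min, then reference agonist at EC80 for 10 min, then luciferin/isoproterenol. Luminescence read. CXCL12 (1 or 3 μM) is the agonist control and AMD3100 (10 μM) the antagonist control. n=2.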

[16] = molecular target: C-X-C chemokine receptor type 4 (Homo sapiens) (UniProt P61073); test: Antagonist activity against CXCR4 receptor (unknown origin) transfected in human HEK293T cells at 10 uM incubated for 15 mins in presence of AMD3100 by luminescence counter analysis; format: functional, cell-based; how it was run: as §1
[17] = Toxicity in C57BL/6 mouse assessed as improvement in learning and spatial memory at 10 mg/kg administered for 30 mins by hidden platform test; format: organism-based; details: in vivo, 0.5 h
[18] = Toxicity in C57BL/6 mouse assessed as improvement in contextual memory at 10 to 30 mg/kg administered for 30 mins; format: organism-based; details: in vivo, 0.5 h, dose 10-30 mg/kg
[19] = Toxicity in C57BL/6 mouse assessed as improvement in cue memory at 10 to 30 mg/kg administered for 30 mins by Morris water maze test; format: organism-based; details: in vivo, 0.5 h, dose 10-30 mg/kg
[20] = Toxicity in C57BL/6 mouse assessed as improvement in learning and spatial memory at 30 mg/kg administered for 30 mins by hidden platform test; format: organism-based; details: in vivo, 0.5 h
[21] = Toxicity in C57BL/6 mouse assessed as decreased contextual memory retrieval; details: in vivo
How it was run: (§2)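 Fear conditioning in wild-type and GPR68 KO C57BL/6J congenic mice. Training was 8 min: 3 pairings of a 30-s, 90 dB, 5 kHz tone with a 2-s, 0.6 mA foot shock. Context freezing scored at 24 h over 5 min; cue test at 48 h over 6 min. Freezing defined as no movement for 0.5 s. Compound 10 mg/kg in 10% Tween 80 or saline, 30 min before training. n=6–8 per group. Two-way ANOVA with Bonferroni post-hoc test.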

[22] = species: Mus musculus; test: […] activity against GPR68 knockout C57BL/6 mouse assessed as contextual memory retrieval; format: functional, organism-based; how it was run: as §2
[23] = Toxicity in C57BL/6 mouse assessed as cued memory retrieval by Morris water maze test; details: in vivo
[24] = species: Mus musculus; test: Antipsychotic activity against GPR68 knockout C57BL/6 mouse assessed as cued memory retrieval by Morris water maze test; format: functional, organism-based
[25] = molecular target: T2, G-protein coupled receptor 65 (Homo sapiens, UniProt Q8IYL9); test: Antagonist activity against GPR65 (unknown origin) transfected in human HEK293T cells incubated for 15 mins by luminescence counter analysis; format: functional, cell-based; details: filed as antagonist
How it was run: (§3)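 GloSensor split-luciferase cAMP assay. HEK293-T cells transiently co-transfected with GPR65 (wild type or the D153A, R187L, F242A or Y272A mutant) and GloSensor 7A reporter. Cells plated in DMEM with 1% dialyzed FBS for at least 6 h, then loaded with luciferin (4 mM, in drug buffer pH 8.4) for 90 min at 37°C. Compounds added at set pH in HBSS with 10 mM HEPES/10 mM MES, with TAPS for higher pH. Luminescence read after about 20 min at room temperature. Data normalized to buffer basal and fitted to a 4-parameter logistic.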

[26] = molecular target: T2, G-protein coupled receptor 65; test: Antagonist activity against GPR65 (unknown origin) transfected in human HEK293T cells incubated for 15 mins in presence of BTB09089 by luminescence counter analysis; format: functional, cell-based; details: filed as antagonist; how it was run: as §3

T1 sequence (Q15743 whole entry): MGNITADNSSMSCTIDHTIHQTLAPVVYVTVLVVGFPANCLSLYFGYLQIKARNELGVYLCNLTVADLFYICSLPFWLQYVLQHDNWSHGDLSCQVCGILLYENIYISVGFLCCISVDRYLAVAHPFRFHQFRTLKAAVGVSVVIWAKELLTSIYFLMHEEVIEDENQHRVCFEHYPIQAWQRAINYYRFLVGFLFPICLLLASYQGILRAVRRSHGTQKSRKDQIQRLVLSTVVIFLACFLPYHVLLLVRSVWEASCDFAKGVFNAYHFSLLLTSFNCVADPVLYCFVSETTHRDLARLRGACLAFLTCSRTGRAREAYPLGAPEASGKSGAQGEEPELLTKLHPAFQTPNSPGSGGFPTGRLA
T2 sequence (Q8IYL9 whole entry): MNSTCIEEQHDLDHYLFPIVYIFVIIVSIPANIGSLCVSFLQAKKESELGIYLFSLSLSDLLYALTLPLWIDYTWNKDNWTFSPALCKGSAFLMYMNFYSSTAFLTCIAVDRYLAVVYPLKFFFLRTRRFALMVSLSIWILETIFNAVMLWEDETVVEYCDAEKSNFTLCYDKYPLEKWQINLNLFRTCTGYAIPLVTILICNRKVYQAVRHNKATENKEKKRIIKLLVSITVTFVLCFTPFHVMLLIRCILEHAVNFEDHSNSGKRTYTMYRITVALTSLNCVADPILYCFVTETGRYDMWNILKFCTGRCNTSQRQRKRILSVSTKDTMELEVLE
Chain of C-X-C chemokine receptor type 4 (Homo sapiens) (P61073 whole entry): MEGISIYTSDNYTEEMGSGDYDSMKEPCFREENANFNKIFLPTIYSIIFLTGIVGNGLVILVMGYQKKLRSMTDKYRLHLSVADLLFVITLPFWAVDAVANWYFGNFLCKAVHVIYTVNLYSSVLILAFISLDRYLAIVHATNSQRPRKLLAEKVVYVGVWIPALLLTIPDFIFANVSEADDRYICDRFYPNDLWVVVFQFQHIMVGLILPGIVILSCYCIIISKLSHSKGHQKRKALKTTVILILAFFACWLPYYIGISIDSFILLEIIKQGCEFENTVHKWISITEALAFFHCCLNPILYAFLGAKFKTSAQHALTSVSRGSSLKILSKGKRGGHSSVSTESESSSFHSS

Nc1nc(NCc2ccccc2)nc(-c2cccc(CO)c2)n1 [ZINC32547799]
Emax [1]: 1.33% | Emax at 10 µM [2]: 1.38% | Emax at 10 µM [3]: 1.21% | Emax at 10 µM [4]: 1.36% | Emax at 10 µM [5]: 1.35% | Emax at 10 µM [6]: 1.52% | EC50 [7]: 158 nM | EC50 [8]: 234 nM | EC50 [9]: 129 nM | EC50 [10]: 186 nM | EC50 [11]: 339 nM | Emax [12]: 43.1% | EC50 [13]: 158 nM | Activity [14]: inactive | Activity [15]: inactive | Activity [16]: inactive | Activity [17]: Non-Toxic | Activity [18]: Non-Toxic | Activity [19]: Non-Toxic | Activity [20]: Toxic | Activity [21]: Non-Toxic | Activity [22]: inactive | Activity [23]: Non-Toxic | Activity [24]: inactive

Cc1nc(-c2ncccn2)sc1C(=O)O[C@@H](c1ccccc1)c1ccncc1
Activity [25]: Active | Activity [26]: Active
